Source: PubChem BioAssay
TWEAK Fn14 block – inhibitors of TWEAK-Fn14 signaling, primary screen, luciferase reporter cells, uHTS; TWEAK-stimulated Fn14 reporter cells, luciferase luminescence, 8 h; AID 1159606, 2016; 360,000 tested, 2% active; inhibition, % at 10 µM; in the data active means inhibition above about 50%
Xi reactivation – activators of inactive X chromosome reactivation, primary screen, imaging, XiGFP fibroblasts, GFP high-content imaging, set 2 | XiGFP mouse fibroblasts, % GFP-positive cells imaging, 3 d; cells co-treated with 5-aza-dC sensitizer; scaled so ellipticine positive control = 100% | activation, % at 7.58 µM | 360,000 tested, 0.055% active | AID 743238, 2013;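 active means mean normalized replicate activation at least 10% and every replicate at or above 10%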;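 further: 0% = median of on-plate neutral control wells and 100% = ellipticine 6 µM median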
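Material: XiGFP fibroblasts, SV40-immortalized. Buffer or medium: DMEM plus 5-aza-dC sensitizer. Compound: single concentration per compound, delivered by pin transfer. Times: 3 days compound exposure. Controls: ellipticine 6 µM.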
EWS-Fli block – EWS/Fli-driven NR0B1 reporter inhibitors, primary screen, A673 cells, NR0B1 luciferase, luminescence, MLPCN library; viability-normalised; inhibition, % at 12.6 µM; 350,000 tested, 0.67% active;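 active means mean inhibition of at least 50% after viability correction, with every replicate also passing that limit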;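 further: firefly luciferase signal divided by Alamar Blue viability fluorescence both relative to DMSO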
FN deposition inh – inhibitors of fibronectin matrix deposition, primary screen, AH1F cells, Alexa488-fibronectin fluorescence, plate reader. 350,000 tested, 0.086% active. AID 743247, 2014. inhibition, % at 12.6 µM. AH1F fibroblasts, overnight;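 active means mean inhibition across replicates of 30% or more, regardless of how many single replicates reach that level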;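 further: positive control wells lacked labelled fibronectin entirely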
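Material: AH1F fibroblast monolayer depositing Alexa488-labelled fibronectin into matrix | Input: 10000 AH1F cells/well | Medium: DMEM plus 2% serum, read in PBS | Reagent: Alexa488-fibronectin, 24 nM final in well | Compound dosing: One dose per compound, pinned | Schedule: 1 h adhesion, overnight exposure | Measured by: Fluorescence at 485 nm excitation, 525 nm emission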
LGR2 antag – inhibitors of bursicon-induced LGR2 CRE-luciferase signal, primary screen, cell-based, HEK293, CRE-luciferase reporter, bursicon stimulation | Drosophila bursicon receptor LGR2 (rickets) | bursicon-stimulated, 4 h | inhibition, % at 9.99 µM | 380,000 tested, 0.35% active;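 active means drop in luminescence signal, shown as inhibition above about 50% in the replicate tests, limit read from the data, passing the limit was not always enough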;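 further: agonist challenge used bursicon conditioned medium at about half maximal strength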
TROY signal inh – inhibitors of TROY-driven NF-kB signaling, primary screen, Q293 LMP1-TROYcd cells, NF-kB luciferase, uHTS. Q293 LMP1-TROYcd NF-kB luciferase reporter, 4 h. inhibition, % at 10 µM. 360,000 tested, 0.98% active;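 active means compounds whose plate-normalised and pattern-corrected inhibition of the luciferase reporter signal at the single screening dose is 50% or more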
An asterisk follows results filed as active; nt = not tested or not shown. The list is not random: actives were taken first. Their share in the collection is about 2.3%.

SMILES	TWEAK Fn14 block	Xi reactivation	EWS-Fli block	FN deposition inh	LGR2 antag	TROY signal inh
O=C(COc1ccc(/C=C\[N+](=O)[O-])cc1)N1CCOCC1	13.5	0.2	-7.0	-3.4	2.4	24.8
CCOc1ccc(-c2c(C(=O)N/N=C/c3c[nH]c4ccccc34)nnn2-c2nonc2N)cc1	58.2*	0.0	nt	-9.2	19.3	6.3
Cc1cccc(OCc2nc(-c3ccccn3)n[nH]2)c1	-5.5	nt	nt	nt	nt	61.1*
C[C@@H]1CN([C@H](C)CO)C(=O)Cc2cc(NC(=O)CCN3CCOCC3)ccc2O[C@H]1CN(C)C(=O)Nc1ccccc1	nt	-0.1	-4.5	nt	-13.3	nt
CC(=NCc1ccco1)c1c(C)[nH]n(-c2nc3ccccc3s2)c1=O	90.5*	nt	nt	nt	nt	83.9*
O=C(N/N=C\c1ccc2c(c1)OCO2)c1cncc(Br)c1	58.2*	0.2	-19.6	10.5	15.6	-16.3
COc1cc(NC(=O)CSc2ncnc3c2cnn3Cc2ccccc2)cc(OC)c1	62.0*	nt	nt	4.4	nt	30.6
O=C(CSc1nc2ccccc2s1)N/N=C/c1ccccc1C(=O)O	89.3*	-0.1	-16.2	5.1	11.3	82.3*
c1coc(C2=NC(c3ccco3)C(c3ccco3)N2)c1 (stereo unspecified)	64.4*	nt	nt	nt	nt	9.0
COc1cc(-c2noc(C)c2/C=C/c2ccc(N)cc2)cc(OC)c1OC	9.1	0.0	57.4*	-21.7	-8.3	-2.5
Nc1ccc(-c2nc3cc(N)ccc3o2)cc1	25.2	0.0	-27.7	-1.1	-21.8	-27.9
C/C=C/c1cnc2c(c1)C(=O)N([C@@H](C)CO)C[C@@H](C)[C@H](CN(C)C(=O)NC1CCCCC1)O2	nt	-0.1	-13.6	-13.8	0.1	nt
O=C(N/N=C/C(Br)=C/c1ccccc1)c1n[nH]c2c1CCC2	4.8	nt	nt	nt	nt	25.8
O=C(CN1C(=O)CCC1=O)Nc1nc(-c2ccccn2)cs1	12.1	0.0	3.2	2.8	-32.8	0.9
CC(=O)c1c(C)[nH]c(C(=O)Nc2ccc(C)c(S(=O)(=O)Nc3ccc(C)cc3C)c2)c1C	46.9	0.0	9.5	-2.7	9.5	58.4*
CC[C@@H]1C/C=C\C[C@@H](c2ccc(F)cc2)NC(=O)CCC(=O)N1	nt	0.2	nt	-6.9	nt	nt
CCCC(=O)Nc1ccc2c(c1)C(=O)N(C)C[C@H](OC)[C@@H](C)CN(C(=O)c1ccccc1F)[C@H](C)CO2	nt	0.4	5.5	4.3	-3.6	nt
CCN1/C(=C/C=C/c2sc3ccccc3[n+]2CC)Sc2ccccc21	96.0*	nt	nt	nt	nt	53.3*
C[C@@H]1CCCCO[C@H](CN(C)S(=O)(=O)c2cccs2)[C@H](C)CN([C@@H](C)CO)C(=O)c2cc(NC(=O)Nc3ccc(C(F)(F)F)cc3)ccc2O1	nt	0.0	-1.4	nt	5.7	nt
O=C(Cn1cnc2c(NCc3ccccc3)ncnc21)NCc1ccccc1	30.4	0.1	55.6*	23.3	6.7	20.3
COc1ccc(NC(=O)N(C)C[C@@H]2OCCCC[C@@H](C)Oc3ccc(NC(=O)C4CCCCC4)cc3C(=O)N([C@@H](C)CO)C[C@H]2C)cc1	nt	0.0	3.7	nt	-5.0	nt
COc1ccc2c3c([nH]c2c1)[C@@H](CO)N(C)CC31CN(C(=O)c2cccnc2)C1	nt	0.7	nt	nt	nt	nt
